Reference: ChEMBL document CHEMBL4513216, “Probing the Open Global Health Chemical Diversity Library for Multistage-Active Starting Points for Next-Generation Antimalarials” (ACS Infect Dis, 2020)

Test: Toxicity liver stage against HepG2, at 10uM
Assay type: cell-based
Design: test concentration 10 uM, cell line HepG2-A16-CD81EGFP
Conditions: human, HepG2-A16-CD81EGFP cells; read-out: INHIBITION
In short: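 Uninfected HepG2-A16-CD81EGFP cells, 3 × 10^3 per well, 1536-well, plated on prespotted compound at 10 μM final, parasite-free screening media added to match infected plates; puromycin 10 μM positive, DMSO 0.5% negative; run in parallel with 48 h PbLuc assay at 37 °C, 5% CO2; viability by CellTiter-Glo luminescence, normalized to controls.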

Row | SMILES | cytotoxicity at 10 µM [%]
1 | CCCn1cnc2c1CN(S(=O)(=O)c1ccc(F)cc1)[C@H](C(=O)OC)C2 | 1.2
2 | O[C@H]1COCCN(Cc2cccc(C(F)(F)F)c2)C1 | -1.8
3 | CCN(CC)C(=O)CSc1nc2nc(C)ccc2o1 | 5.73
4 | CC(C)NC(=O)CSc1nc2c(cnn2CCO)c(=O)[nH]1 | -8.72
5 | CC(C)NC(=O)N1CCCC2(CCN(c3ccsc3)C2=O)C1 (stereo not drawn) | -0.42
6 | O=C1CCCN1Cc1ncn2c1CN(S(=O)(=O)c1cccs1)CCC2 | 4.76
7 | Cn1cc(C(=O)NCc2cn3c(n2)CN(Cc2ccncc2)CC3)cn1 | 5.71
8 | O=C(O)c1nnn(Cc2ccc(F)cc2)c1-c1cccnc1 | -6.21
9 | O=c1ccc(-c2cccs2)nn1CN1CCN(C2CCS(=O)(=O)C2)CC1 (stereo not drawn) | 9.99
10 | CCc1ccc(NC(=O)CC2Cn3ncnc3NC2=O)cc1 (stereo not drawn) | 6.47
11 | CN(C)CC1CSCCCN1C(=O)c1ccc(=O)[nH]c1 (stereo not drawn) | 2.76
12 | CC(C)N1CCn2c(nc3cc(C(N)=O)ccc32)C1 | -11.3
13 | Cc1noc([C@@]23CCO[C@@H]2CCN(C(=O)c2sccc2C)C3)n1 | -8.23
14 | O=c1cc(Cn2ccnc2)nc2n1CCCN(Cc1ccsc1)C2 | -0.808
15 | CCCNC(=O)c1nn(CC)cc1NC(=O)c1c(C)nn(C)c1C | -7.95
16 | Cc1ccc(C2NC(=O)c3cc(C(C)C)sc3N2)cc1 (stereo not drawn) | 7.96
17 | Cc1nc(C)c(C(=O)N2CCc3nnc(C4CCCCN4C)n3CC2)o1 (stereo not drawn) | 1.9
18 | Cc1cccn2c(NC(C)(C)C)c(C3CCN(C(=O)C4CC4)CC3)nc12 | 3.53
19 | O=C(NCC1CCOCC1)c1cc(-c2cccnc2)c2cnccc2n1 | 13.2
20 | O=C(c1cncs1)N1CCOC(c2cc(CCO)[nH]n2)C1 (stereo not drawn) | -0.49
21 | Cc1ncc(CN2CCC(O)(c3ccccc3F)CC2)cn1 | 0.46

Row | SMILES | cytotoxicity at 10 µM [%]
22 | CCN(CC)S(=O)(=O)c1cc2c3c(c1)c(C)cc(=O)n3CC2 | 5.45
23 | Cc1nc(C2CCCCN2S(C)(=O)=O)no1 (stereo not drawn) | 9.23
24 | CC(C)OCCCNS(=O)(=O)c1ccc2c(c1)NC(=O)C(C)O2 (stereo not drawn) | 0.893
25 | CCCn1ncc(CN(Cc2cccnc2)Cc2cccs2)c1C | 1.64
26 | Cc1ccc(N(C)[C@@H]2CC[C@@H]3CN(C(=O)C4CCOCC4)C[C@@H]32)nn1 | -4.43
27 | Cc1cc(N2CCC(c3n[nH]c4nccnc34)C2)ncn1 (stereo not drawn) | -22.7
28 | NC(=O)CN1CCOCC(Cc2ccccc2)C1 (stereo not drawn) | 0.579
29 | Cc1nc(C2CCN(C(=O)c3cnc(N(C)C)nc3)CC2)c2sccn12 | -4.5
30 | CCC(CC)(CNC(=O)c1cccn1Cc1cccnc1)N(C)C | -53.6
31 | Clc1ccc(C(CNCc2cccnc2)n2cccn2)cc1 (stereo not drawn) | -5.07
32 | Cn1cc(CCC(=O)NC(c2ccc(F)cc2)C(F)(F)F)cn1 (stereo not drawn) | 1.68
33 | Cc1cc(CNC(=O)Nc2ccc(C(=O)NC3CC3)cc2)no1 | -0.396
34 | CCOC(=O)c1ccc(CNC(=O)c2ccon2)o1 | 8.64
35 | N#Cc1cccc(CN(CC(=O)N2CCCC2)CC2CCCO2)c1 (stereo not drawn) | -5.52
36 | CCOC(=O)C1CCN(C(=O)CN2CCCC2Cc2ccccc2)CC1 (stereo not drawn) | 12.7
37 | COc1ccc(CNC(=O)CCc2c(C)noc2C)cc1F | -6.87
38 | COc1ccc(NC(=O)Cc2c(C)nc3c(c2C)c(=O)[nH]n3C)cn1 | 7.32
39 | Cn1cc(Br)c(=O)c(NS(=O)(=O)c2ccc(Cl)cc2)c1 | -5.28
40 | CCNC(=O)CCCC(=O)N1CCc2cc(Cl)cc(Cl)c2C1 | -15.1
41 | Cc1ccsc1C(=O)Nc1cnn(CC(=O)NC2CCCC2)c1 | -1.65
42 | NC(=O)NC(=O)CCn1ccc(-c2ccsc2)n1 | 8.56

Row | SMILES | cytotoxicity at 10 µM [%]
43 | CC(C)OCCN(C)CC(c1cccs1)N1CCOCC1 (stereo not drawn) | -4.34
44 | c1cnn(C2CN(c3ncnc4[nH]ccc34)C2)c1 | 1.87
45 | Cn1c(C(N)=O)ccc1-c1ccccc1 | 3.18
46 | CCN(CCCNc1ncnc2cc(F)c(F)cc12)S(C)(=O)=O | 37.7
47 | Cn1c(CN2CCOC(Cn3cncn3)C2)nc2ccccc21 (stereo not drawn) | -4.76
48 | O=C(c1ccc(Br)cc1F)N1CCc2ccncc21 | -1.16
49 | CCOCCS(=O)(=O)N(CC)Cc1ccc(Cl)s1 | -6.15
50 | CN(Cc1ccco1)Cc1ccccc1CNC(=O)c1ccncc1 | -9.87
51 | Cc1c(I)cccc1C(=O)NCC1(CO)CC1 | -4.11
52 | CCN1CCN(c2ccc(F)cc2C(C)NCc2ccncc2)CC1 (stereo not drawn) | -1.4
53 | CC(C(=O)NCc1ccnc(Oc2ccc(F)cc2)c1)n1cncn1 (stereo not drawn) | -3.63
54 | Cc1cccc(N2CCC(NC(=O)CCCc3cccs3)CC2)n1 | -12.5
55 | COc1ccc([C@@H]2CN(c3cc(OC)nc(N)n3)C[C@H]2N(C)C)cc1 | 15
56 | CC(=O)Nc1ccc2nc(CN(C)Cc3noc(C)n3)ccc2c1 | 3.47
57 | O=C1NCCN1CCNc1cc(-c2ccncc2)nc2ccnn12 | -4.76
58 | CN(CC1Cc2ccccc2CN1C)C(=O)CSc1ccccn1 (stereo not drawn) | -1.32
59 | Cc1ccc(Cl)c(CN2CCN(C)C(C(=O)O)C2)c1F (stereo not drawn) | -0.0679
60 | CCc1cc(-c2nccn2-c2ccccc2CN2CCOCC2)on1 | -7.91
61 | CN(C)CCCNC(=O)C(c1cccc(F)c1)N(C)C (stereo not drawn) | -4.58
62 | COC(=O)C1CCCN1C(=O)c1cc(CC(C)C)no1 (stereo not drawn) | 14
63 | O=C(O)CC1COCCN1Cc1ccccc1-c1ccccc1 (stereo not drawn) | 12.9

Row | SMILES | cytotoxicity at 10 µM [%]
64 | COc1c(F)cc(-c2cn(CCn3c(C)cc(C)nc3=O)nn2)cc1Cl | -1.72
65 | CN(Cc1cccnc1)CC1CCOc2ccccc2C1 (stereo not drawn) | -4.92
66 | Cc1cc(CN2CCOCS2(=O)=O)ccc1F | -8.02
67 | Cc1ccc(-c2nc(C(=O)N3CCN(C(=O)N(C)C)CC3)cs2)c(C)c1 | -7.98
68 | COc1cccc2cc(CNCc3ccnc(N(C)C)c3)oc12 | -6.87
69 | CC(c1nc(C(C)(C)C)no1)N1CCN(Cc2ccc(C#N)cc2)CC1 (stereo not drawn) | -5.38
70 | CC(=O)NC1CCCN(Cc2ccn(C)c(=O)c2)C1 (stereo not drawn) | 2.34
71 | CCN(CC)c1ccc(C(=O)N2CCCC2Cn2cc(C)cn2)cn1 (stereo not drawn) | -17.2
72 | CCOCCCn1c(NC(=O)c2cnn(C)c2)nc2ccccc21 | -12.1
73 | Cc1ccc(S(=O)(=O)NC(=O)c2cccc(OCC(N)=O)c2)s1 | -9.55
74 | Cc1noc([C@@H](C)NCc2ccc(F)cc2)c1C(=O)O | -5.57
75 | CN(C)S(=O)(=O)N1C[C@@H](Oc2ccccn2)[C@H]2OCCC[C@H]21 | 1.16
76 | CNC(=O)C1(CCCc2ccncc2)CCN1 (stereo not drawn) | -9.08
77 | c1cc(CN2CCC3(CC2)CC(N2CCCC2)CO3)co1 (stereo not drawn) | 2.38
78 | Cn1cccc1C(=O)N[C@@H]1CN(Cc2cccs2)[C@@H]2COC[C@@H]21 | 8.88
79 | Cc1nc(CN2C(=O)COC3(CCN(Cc4ccco4)CC3)C2C)cs1 (stereo not drawn) | -13.5
80 | CNC(=O)C1(CCCc2ccncc2)CCCCN1 (stereo not drawn) | -37.5
81 | c1ccc(Cn2cc3c(n2)C(CNCc2ccco2)OCC3)nc1 (stereo not drawn) | -7.85
82 | CN(C)C[C@H]1OC[C@@H]2CCN(C(=O)c3ccco3)C[C@@H]21 | 4.84
83 | COCCN1C[C@@H]2CC[C@H]1CN(C(=O)CCc1n[nH]c(C)c1C)C2 | -8.92
